This passage reports MIC and LC50 results from ChEMBL document CHEMBL3576803, “Antimicrobial Phenolic Bisabolanes and Related Derivatives from Penicillium aculeatum SD-321, a Deep Sea Sediment-Derived Fungus” (J Nat Prod, 2015).

Each structure is given as a SMILES string. In brackets after ≈: the same amount, converted by molar mass. Bounds are passed on as bounds.

The test system of one data set is Escherichia coli. As to the kind of experiment: Antibacterial activity against Escherichia coli EMBLC-1 by microplate assay. The format is functional.
The test system of another data set is Staphylococcus aureus. As to the kind of experiment: Antibacterial activity against Staphylococcus aureus EMBLC-2 by microplate assay. The format is functional.
A further data set relates to Aeromonas hydrophila. Nature of the data set: Antibacterial activity against Aeromonas hydrophila QDIO-1 by microplate assay. The format is functional.
For another data set, the system named is Edwardsiella tarda. As to the kind of experiment: Antibacterial activity against Edwardsiella tarda QDIO-2 by microplate assay. Format: functional.
The subject of another data set is Micrococcus luteus. As to the kind of experiment: Antibacterial activity against Micrococcus luteus QDIO-3 by microplate assay. Format: functional.
The test system of the next data set is Pseudomonas aeruginosa. As to the kind of experiment: Antibacterial activity against Pseudomonas aeruginosa QDIO-4 by microplate assay. The format is functional.
The test system of a further data set is Vibrio alginolyticus. Nature of the data set: Antibacterial activity against Vibrio alginolyticus QDIO-5 by microplate assay. The format is functional.
The next data set deals with Vibrio anguillarum. As to the kind of experiment: Antibacterial activity against Vibrio anguillarum QDIO-6 by microplate assay. The format is functional.
In a further data set the test system is Vibrio harveyi. As to the kind of experiment: Antibacterial activity against Vibrio harveyi QDIO-7 by microplate assay. Format: functional.
For another data set, the system named is Vibrio parahaemolyticus. As to the kind of experiment: Antibacterial activity against Vibrio parahaemolyticus QDIO-8 by microplate assay. The format is functional.
The subject of another data set is Alternaria brassicae. Nature of the data set: Antifungal activity against Alternaria brassicae QDAU-1 by microplate assay. The format is functional. In a few lines: (§1)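 Phytopathogenic fungal strains came from a research group at Qingdao Agricultural University and are kept at the Key Laboratory of Experimental Marine Biology, Institute of Oceanology, CAS. Tested by microplate assay with amphotericin B as the positive control.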

In data set [1] the test system is Colletotrichum gloeosporioides. Nature of the data set: Antifungal activity against Colletotrichum gloeosporioides QDAU-2 by microplate assay. The format is functional. In a few lines: as §1
Another data set has as its system Gaeumannomyces graminis. Nature of the data set: Antifungal activity against Gaeumannomyces graminis QDAU-3 by microplate assay. Format: functional. In short, it runs like this: as §1
Data set [2] is described as follows: Toxicity in brine shrimp. Format: organism-based. Conditions: artemia salina, in vivo; read-out: LD50 (the source's name).

Regarding `CC(C)(O)CCC[C@](C)(O)c1ccc(C(=O)O)cc1O`, the MIC against Escherichia coli is 32 µg/mL (≈ 113 µM); in the data set on Staphylococcus aureus, more than 32 µg/mL; against Aeromonas hydrophila it was 32 µg/mL (≈ 113 µM); against Edwardsiella tarda, more than 32 µg/mL; against Micrococcus luteus, more than 32 µg/mL; with Pseudomonas aeruginosa, more than 32 µg/mL. Besides, the MIC with Vibrio alginolyticus was more than 32 µg/mL; against Vibrio anguillarum, 32 µg/mL (≈ 113 µM); in the data set with Vibrio harveyi, more than 32 µg/mL; in the data set on Vibrio parahaemolyticus it was 32 µg/mL (≈ 113 µM); against Alternaria brassicae it was more than 32 µg/mL; in data set [1], more than 32 µg/mL. The compound further displayed an MIC with Gaeumannomyces graminis of more than 32 µg/mL. Further, the LC50 in [2] was more than 10 µg/mL.
Turning to `CC(C)CCC[C@](C)(O)c1ccc(COC(=O)c2ccc([C@@](C)(O)CCCC(C)C)c(O)c2)cc1O`, the MIC with Escherichia coli is more than 32 µg/mL; with Staphylococcus aureus, more than 32 µg/mL; with Aeromonas hydrophila it was more than 32 µg/mL; against Edwardsiella tarda it was 8 µg/mL (≈ 16 µM); in the data set with Micrococcus luteus, more than 32 µg/mL; against Pseudomonas aeruginosa, more than 32 µg/mL. Also, the MIC is more than 32 µg/mL with Vibrio alginolyticus; more than 32 µg/mL with Vibrio anguillarum; more than 32 µg/mL against Vibrio harveyi; 32 µg/mL (≈ 63.9 µM) against Vibrio parahaemolyticus; 32 µg/mL (≈ 63.9 µM) in the data set on Alternaria brassicae; more than 32 µg/mL in data set [1]. This compound came in with an MIC in the data set on Gaeumannomyces graminis of more than 32 µg/mL. In addition, the LC50 in data set [2] was more than 10 µg/mL.
For the compound `O=C(N[C@H](CO)[C@H](O)c1ccc([N+](=O)[O-])cc1)C(Cl)Cl` [CHLORAMPHENICOL], the MIC was 4 µg/mL (≈ 12.4 µM) against Escherichia coli; 0.5 µg/mL (≈ 1.55 µM) against Staphylococcus aureus; 4 µg/mL (≈ 12.4 µM) with Aeromonas hydrophila; 8 µg/mL (≈ 24.8 µM) against Edwardsiella tarda; 8 µg/mL (≈ 24.8 µM) in the data set with Micrococcus luteus; 8 µg/mL (≈ 24.8 µM) with Pseudomonas aeruginosa. For the same compound, the MIC with Vibrio alginolyticus was found to be 0.5 µg/mL (≈ 1.55 µM); against Vibrio anguillarum, 0.5 µg/mL (≈ 1.55 µM); against Vibrio harveyi, 4 µg/mL (≈ 12.4 µM); with Vibrio parahaemolyticus it was 0.5 µg/mL (≈ 1.55 µM).
Consider `C/C(=C\CCC(C)C)c1ccc(Cc2c(C)cc(Oc3cc(C)cc(O)c3)cc2O)cc1O`, for which the minimal inhibitory concentration (MIC) with Escherichia coli was 32 µg/mL (≈ 71.7 µM); in the data set with Staphylococcus aureus, more than 32 µg/mL; in the data set with Aeromonas hydrophila it was more than 32 µg/mL; in the data set with Edwardsiella tarda, more than 32 µg/mL; in the data set on Micrococcus luteus it was 8 µg/mL (≈ 17.9 µM); against Pseudomonas aeruginosa it was 4 µg/mL (≈ 8.96 µM). Further, the MIC was 8 µg/mL (≈ 17.9 µM) against Vibrio alginolyticus; 32 µg/mL (≈ 71.7 µM) against Vibrio anguillarum; more than 32 µg/mL in the data set with Vibrio harveyi; 32 µg/mL (≈ 71.7 µM) against Vibrio parahaemolyticus; 32 µg/mL (≈ 71.7 µM) against Alternaria brassicae; 32 µg/mL (≈ 71.7 µM) in data set [1]. Further, the MIC against Gaeumannomyces graminis is 32 µg/mL (≈ 71.7 µM). Moreover, the LC50 in data set [2] was more than 10 µg/mL.
Turning to `CC(C)CCC[C@](C)(O)c1ccc(C(=O)O)cc1O`, the MIC against Escherichia coli was more than 32 µg/mL; against Staphylococcus aureus, 32 µg/mL (≈ 120 µM); in the data set on Aeromonas hydrophila, more than 32 µg/mL; against Edwardsiella tarda it was 32 µg/mL (≈ 120 µM); with Micrococcus luteus it was more than 32 µg/mL; in the data set on Pseudomonas aeruginosa, more than 32 µg/mL. Besides, the MIC against Vibrio alginolyticus is more than 32 µg/mL; with Vibrio anguillarum it was 32 µg/mL (≈ 120 µM); against Vibrio harveyi, 4 µg/mL (≈ 15 µM); in the data set with Vibrio parahaemolyticus it was 4 µg/mL (≈ 15 µM); in the data set on Alternaria brassicae it was more than 32 µg/mL; in data set [1], 32 µg/mL (≈ 120 µM). This compound also displayed an MIC with Gaeumannomyces graminis of 0.5 µg/mL (≈ 1.88 µM). In addition, the LC50 in [2] is more than 10 µg/mL.
In the case of `CC(C)C(O)CC[C@](C)(O)c1ccc(C(=O)O)cc1O` (some centres undefined), the MIC in the data set on Escherichia coli was more than 32 µg/mL; against Staphylococcus aureus, 32 µg/mL (≈ 113 µM); against Aeromonas hydrophila, 32 µg/mL (≈ 113 µM); in the data set on Edwardsiella tarda, more than 32 µg/mL; with Micrococcus luteus it was more than 32 µg/mL; with Pseudomonas aeruginosa, more than 32 µg/mL. For the same compound, the MIC against Vibrio alginolyticus is more than 32 µg/mL; against Vibrio anguillarum, more than 32 µg/mL; against Vibrio harveyi it was 8 µg/mL (≈ 28.3 µM); with Vibrio parahaemolyticus, 32 µg/mL (≈ 113 µM); in the data set on Alternaria brassicae, more than 32 µg/mL; in [1], more than 32 µg/mL. The compound further registered an MIC against Gaeumannomyces graminis of more than 32 µg/mL. Further, in [2], the LC50 was more than 10 µg/mL.
With `C=C(C)CCC[C@](C)(O)c1ccc(C(=O)O)cc1O` [11-DEHYDROSYDONIC ACID], the MIC was more than 32 µg/mL in the data set with Escherichia coli; 32 µg/mL (≈ 121 µM) against Staphylococcus aureus; more than 32 µg/mL against Aeromonas hydrophila; more than 32 µg/mL with Edwardsiella tarda; 32 µg/mL (≈ 121 µM) against Micrococcus luteus; more than 32 µg/mL against Pseudomonas aeruginosa. Besides, the MIC with Vibrio alginolyticus is more than 32 µg/mL; against Vibrio anguillarum, more than 32 µg/mL; against Vibrio harveyi it was 4 µg/mL (≈ 15.1 µM); in the data set with Vibrio parahaemolyticus it was 32 µg/mL (≈ 121 µM); against Alternaria brassicae, more than 32 µg/mL; in data set [1], 32 µg/mL (≈ 121 µM). Further, the MIC in the data set with Gaeumannomyces graminis was more than 32 µg/mL. Further, the LC50 in data set [2] is more than 10 µg/mL.
Turning to `Cc1cc(O)cc(Oc2cc(C)cc(OCc3ccc([C@@](C)(O)CCCC(C)C)c(O)c3)c2)c1`, the MIC against Escherichia coli is more than 32 µg/mL; in the data set on Staphylococcus aureus, more than 32 µg/mL; against Aeromonas hydrophila, more than 32 µg/mL; with Edwardsiella tarda, more than 32 µg/mL; with Micrococcus luteus, 1 µg/mL (≈ 2.15 µM); against Pseudomonas aeruginosa it was 32 µg/mL (≈ 68.9 µM). The MIC is 2 µg/mL (≈ 4.3 µM) with Vibrio alginolyticus; more than 32 µg/mL with Vibrio anguillarum; more than 32 µg/mL against Vibrio harveyi; more than 32 µg/mL with Vibrio parahaemolyticus; 0.5 µg/mL (≈ 1.08 µM) with Alternaria brassicae; more than 32 µg/mL in [1]. The compound also yielded an MIC with Gaeumannomyces graminis of 32 µg/mL (≈ 68.9 µM). Also, the LC50 in data set [2] was more than 10 µg/mL.
For `C[C@@H]1[C@H](O)[C@@H](C)/C=C/C=C/C=C/C=C/C=C/C=C/C=C/[C@H](O[C@@H]2O[C@H](C)[C@@H](O)[C@H](N)[C@@H]2O)C[C@@H]2O[C@](O)(C[C@@H](O)C[C@@H](O)[C@H](O)CC[C@@H](O)C[C@@H](O)CC(=O)O[C@H]1C)C[C@H](O)[C@H]2C(=O)O` [AMPHOTERICIN B], the MIC with Alternaria brassicae is 32 µg/mL (≈ 34.6 µM); in data set [1], 32 µg/mL (≈ 34.6 µM); against Gaeumannomyces graminis, 64 µg/mL (≈ 69.3 µM).
As for `Cc1ccc([C@@]2(C)CCC(=O)O2)c(O)c1`, the MIC was 32 µg/mL (≈ 155 µM) in the data set with Escherichia coli; 32 µg/mL (≈ 155 µM) against Staphylococcus aureus; more than 32 µg/mL against Aeromonas hydrophila; more than 32 µg/mL against Edwardsiella tarda; more than 32 µg/mL against Micrococcus luteus; more than 32 µg/mL in the data set on Pseudomonas aeruginosa. In addition, the MIC is more than 32 µg/mL against Vibrio alginolyticus; more than 32 µg/mL against Vibrio anguillarum; 4 µg/mL (≈ 19.4 µM) in the data set with Vibrio harveyi; more than 32 µg/mL against Vibrio parahaemolyticus; more than 32 µg/mL in the data set with Alternaria brassicae; 32 µg/mL (≈ 155 µM) in data set [1]. In the data set with Gaeumannomyces graminis, this compound gave an MIC of 32 µg/mL (≈ 155 µM). Further, in [2], the LC50 was more than 10 µg/mL.
For `C=C(CCCC(C)C)c1ccc(C(=O)O)cc1O`, the MIC against Escherichia coli is more than 32 µg/mL; with Staphylococcus aureus it was 32 µg/mL (≈ 129 µM); in the data set on Aeromonas hydrophila it was more than 32 µg/mL; in the data set on Edwardsiella tarda, more than 32 µg/mL; against Micrococcus luteus, more than 32 µg/mL; in the data set with Pseudomonas aeruginosa, more than 32 µg/mL. Further, the MIC against Vibrio alginolyticus is more than 32 µg/mL; in the data set on Vibrio anguillarum it was more than 32 µg/mL; in the data set on Vibrio harveyi it was 4 µg/mL (≈ 16.1 µM); in the data set on Vibrio parahaemolyticus it was 32 µg/mL (≈ 129 µM); against Alternaria brassicae, more than 32 µg/mL; in [1], more than 32 µg/mL. Besides, the MIC against Gaeumannomyces graminis was 0.5 µg/mL (≈ 2.01 µM). Besides, the LC50 in data set [2] is more than 10 µg/mL.

By MIC is commonly meant the least concentration at which growth counts as inhibited. A low value points to inhibition by little substance.
